# Measured values collected from several papers.
# Target: Bone morphogenetic protein receptor type-1B (BMPR1B, Homo sapiens, UniProt O00238)
Structure (SMILES),effect on,mode,technique,concentration,quantity,result
C[C@@H]1CCN(c2nccc(-c3cnn4ncccc34)n2)C1,binding,,,1 µM,remaining binding,68%
Cc1cnc(NC2CCOCC2)nc1-n1cnc(C(=O)NC(CN)c2cc(F)cc(Cl)c2)c1 (stereo not shown),enzyme activity,inhibitor,radiometric,1 µM,remaining activity,106%
O=C(Nc1cnn(-c2csc(C(=O)NC3COC3)c2)c1)Nc1ccccc1Cl,enzyme activity,inhibitor,,5 µM,remaining activity,109%
Cc1ccc(C(=O)Nc2ccc(CN3CCN(C)CC3)c(C(F)(F)F)c2)cc1C#Cc1cnc2cccnn12,enzyme activity,,,23.5 nM,remaining activity,96%
Cc1sc(C(=O)NC2COC2)cc1-n1cc(NC(=O)Nc2c(F)cccc2Cl)cn1,enzyme activity,inhibitor,,10 µM,remaining activity,104%
Nc1ncnc2occ(-c3ccc(NC(=O)Nc4cc(C(F)(F)F)ccc4F)cc3)c12,cell-free assay,,,20 µM,remaining signal,37%
Cc1ccc(NC(=O)c2ccc(C)c(C(F)(F)F)c2)cc1C#Cc1nn(C2CCC(O)CC2)c2ncnc(N)c12 (stereo not shown),cell-free assay,,,10 µM,remaining signal,18%
Cc1cc(NC(=O)c2cccc3cc(-c4cccc5[nH]nc(N)c45)ccc23)ccc1F,enzyme activity,inhibitor,,0.1 µM,activity vs control,100%
CN1CC(Oc2cnc(C#N)cc2-c2ccn3nc(NC(=O)C4CC4)cc3c2)C1,enzyme activity,inhibitor,,1 µM,inhibition,-1%
N#Cc1ccc(Nc2ccc3[nH]c(=O)[nH]c3c2)c(Cl)c1,cell-free assay,,competition with immobilised ligand,1 µM,remaining binding,100%
COc1cc(Cl)c(C(=O)N[C@@H](CN[C@H]2CC[C@@H](N)CC2)Cc2ccc(C#N)cc2)cc1-c1ccc(CN[C@H](C)c2ccc(C)cc2)o1,enzyme activity,inhibitor,,1 µM,remaining activity,101%
CC(C)(O)[C@H]1CC[C@H](Nc2ccc3ncc(-c4cccc(C(F)(F)F)c4)n3n2)CC1,enzyme activity,inhibitor,,1 µM,remaining activity,147%
CNC(=O)c1ccc(Nc2ncc(C(F)(F)F)c(NCc3nccnc3N(C)S(C)(=O)=O)n2)cc1,cell-free assay,,competition with immobilised ligand,0.1 µM,remaining binding,65%
